# Laboratory results taken from PMC10938134 (International Journal for Parasitology: Drugs and Drug …, 2024).
# Columns and labels:
# [1] = test system: bloodstream stage of Trypanosoma brucei brucei; assay: Viability assay for T. brucei brucei; format: cell-based; conditions: 24 h
# [2] = test system: redox biosensor hGrx1-roGFP2 in bloodstream T. b. brucei; assay: Redox reporter assay for T. brucei brucei; format: cell-based, Trypanosoma brucei brucei; conditions: compound at its EC50 for 1 h; p < 0.001 compared to DMSO-treated parasites
# Summary of the method: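 Exponential-phase bloodstream parasites expressing the redox biosensor were exposed for 1 h to the test compound, with 1% v/v DMSO as vehicle and untreated cells as minimum. Diamide at 500 μM for 20 min gave maximum oxidation. Samples were then incubated for 20 min with 1 mM DTT. Flow cytometry gave % biosensor oxidation relative to these maximum and minimum conditions.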
# [3] = Trypanosoma brucei, bloodstream parasites, 24 h incubation, compounds tested at 5 μM
structure (smiles),measurement,setting,value
"N=C(N)c1ccc(N=NNc2ccc(C(=N)N)cc2)cc1 [Ber, Berenil, reference compound]",EC50,"[1]; bloodstream T. b. brucei, concentration-response curves",430 ± 70 nM
"OC[C@H]1O[C@@H]([Se]Cc2ccc3ccccc3n2)[C@H](O)[C@@H](O)[C@@H]1O [compound 11, Quinolin-2-ylmethyl 1-seleno-β-D-glucopyranoside]",EC50,[1]; Trypanosoma brucei,~5000 nM
same,viability at 5 µM,[1]; Trypanosoma brucei,57.5 ± 3.8%
"CC(=O)OC[C@H]1O[C@@H]([Se]Cc2ccc3ccccc3n2)[C@H](OC(C)=O)[C@@H](OC(C)=O)[C@@H]1OC(C)=O [compound 12, Quinolin-2-ylmethyl 2,3,4,6-tetra-O-acetyl-1-seleno-β-D-glucopyranoside]",significant oxidation of the redox biosensor (in words),[2],Except for the quinolino Se-glycoside 12
"COc1ccc2c(C[Se][C@@H]3O[C@H](CO)[C@@H](O)[C@H](O)[C@H]3O)cc(=O)oc2c1 [compound 13, 7-Methoxycoumarin-4-ylmethyl 1-seleno-β-D-glucopyranoside]",viability at 5 µM,[1]; [3],57.3 ± 0.4%
"COc1ccc2c(C[Se][C@@H]3O[C@H](CO)[C@H](O)[C@H](O)[C@H]3O)cc(=O)oc2c1 [compound 14, 7-Methoxycoumarin-4-ylmethyl 1-seleno-β-D-galactopyranoside]",viability at 5 µM,[1]; [3],≤ 50%
